Data taken from ChEMBL document CHEMBL4024777, “Discovery of LY3104607: A Potent and Selective G Protein-Coupled Receptor 40 (GPR40) Agonist with Optimized Pharmacokinetic Properties to Support Once Daily Oral Treatment in Patients with Type 2 Diabetes Mellitus” (J Med Chem, 2018).
Converted amounts (≈) assume the structure as drawn. The source made the active and inactive calls. The rule behind the calls is not given here.

Assays:
Cytochrome P450 2C9 = Cytochrome P450 2C9 (Homo sapiens, UniProt P11712); assay: Inhibition of human CYP2C9; format: ADME
Cytochrome P450 2C9, sequence (P11712 whole entry): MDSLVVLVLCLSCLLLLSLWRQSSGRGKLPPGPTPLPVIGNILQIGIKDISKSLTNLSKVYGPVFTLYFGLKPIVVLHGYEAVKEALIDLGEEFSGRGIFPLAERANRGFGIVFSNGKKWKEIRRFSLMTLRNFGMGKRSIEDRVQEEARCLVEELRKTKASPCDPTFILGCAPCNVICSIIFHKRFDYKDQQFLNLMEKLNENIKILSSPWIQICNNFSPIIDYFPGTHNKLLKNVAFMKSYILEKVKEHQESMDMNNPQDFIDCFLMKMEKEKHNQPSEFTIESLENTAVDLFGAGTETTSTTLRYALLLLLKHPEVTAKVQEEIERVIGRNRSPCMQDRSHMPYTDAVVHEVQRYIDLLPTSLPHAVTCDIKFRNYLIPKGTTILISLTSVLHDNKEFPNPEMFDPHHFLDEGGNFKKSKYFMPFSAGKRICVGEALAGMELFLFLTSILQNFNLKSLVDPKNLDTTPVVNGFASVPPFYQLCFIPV

[1] = AUC (0 to 24 hrs) in Beagle dog at 300 mg/kg, po; format: ADME, organism-based, Canis lupus familiaris; set-up: time < 24 hr, dose 300 mg/kg, route oral; details: in vivo
[2] = molecular target: T1, Peroxisome proliferator-activated receptor alpha (Homo sapiens) (UniProt Q07869); assay: Agonist activity at GAL4-fused human PPARalpha expressed in African green monkey CV1 cells up to 30 uM after 24 hrs by luciferase reporter gene assay; format: cell-based
T1 sequence (whole entry): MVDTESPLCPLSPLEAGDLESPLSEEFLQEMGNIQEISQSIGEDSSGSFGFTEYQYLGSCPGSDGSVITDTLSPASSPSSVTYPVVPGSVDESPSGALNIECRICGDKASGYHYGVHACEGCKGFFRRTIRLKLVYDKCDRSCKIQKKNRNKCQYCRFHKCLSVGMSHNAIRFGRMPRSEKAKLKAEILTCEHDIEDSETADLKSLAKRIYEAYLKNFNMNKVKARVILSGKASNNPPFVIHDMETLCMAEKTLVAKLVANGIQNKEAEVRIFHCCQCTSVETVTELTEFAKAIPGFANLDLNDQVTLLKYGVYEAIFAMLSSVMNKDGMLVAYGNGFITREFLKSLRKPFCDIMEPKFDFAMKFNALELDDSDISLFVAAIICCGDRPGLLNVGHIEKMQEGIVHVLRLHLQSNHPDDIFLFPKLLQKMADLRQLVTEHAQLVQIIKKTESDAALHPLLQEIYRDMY
Method in brief: (§1)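 PPAR alpha, delta and gamma binding and functional activity were each tested at concentrations up to 30 µM.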

[3] = Half life in Beagle dog at 3 mg/kg, po; format: ADME, organism-based, Canis lupus familiaris; details: in vivo
[4] = molecular target: Free fatty acid receptor 1 (Rattus norvegicus) (UniProt Q8K3T4); assay: Agonist activity at GPR40 in Sprague-Dawley rat islets assessed as glucose-stimulated insulin secretion levels at 10 uM in presence of 11.2 mM glucose by ELISA (reference value: 6.24 ng/ml)
Free fatty acid receptor 1 (Rattus norvegicus), sequence (Q8K3T4 whole entry): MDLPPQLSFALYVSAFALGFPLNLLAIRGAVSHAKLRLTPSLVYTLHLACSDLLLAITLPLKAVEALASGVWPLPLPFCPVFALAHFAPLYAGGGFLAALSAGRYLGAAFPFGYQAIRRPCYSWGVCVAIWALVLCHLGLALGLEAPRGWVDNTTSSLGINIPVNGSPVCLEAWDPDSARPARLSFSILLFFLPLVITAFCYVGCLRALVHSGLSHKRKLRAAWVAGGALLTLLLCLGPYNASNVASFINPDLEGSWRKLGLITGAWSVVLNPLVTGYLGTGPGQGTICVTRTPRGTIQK

[5] = molecular target: Free fatty acid receptor 1 (Rattus norvegicus, UniProt Q8K3T4); assay: Agonist activity at rat PK-tagged GPR40 expressed in human U2OS cells assessed as EA-tagged beta-arrestin recruitment after 90 mins in presence of 1 % heat inactivated FBS by beta-galactosidase reporter gene assay; format: cell-based
Free fatty acid receptor 1 (Rattus norvegicus, UniProt Q8K3T4), sequence (Q8K3T4 whole entry): as above
Method in brief: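 β-Arrestin recruitment used rat GPR40 in the presence of 1% FBS. EC50 and % maximal stimulation are reported with SEM and n.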

[6] = molecular target: T1, Peroxisome proliferator-activated receptor alpha (Homo sapiens); assay: Displacement of [3H]-agonist from human PPARalpha expressed in baculovirus infecetd Sf9 cells system up to 30 uM after 10 hrs in presence of DR2 by scintillation proximity assay; method in brief: as §1
[7] = AUC (0 to 24 hrs) in Sprague-Dawley rat at 1 mg/kg, iv; format: ADME, organism-based; set-up: dose 1 mg/kg, time < 24 hr, route intravenous; details: in vivo
[8] = AUC (0 to 24 hrs) in Beagle dog at 30 mg/kg, po; format: ADME, organism-based, Canis lupus familiaris; set-up: dose 30 mg/kg, time < 24 hr, route oral; details: in vivo
Rattus norvegicus [9] = assay: Antidiabetic activity in po dosed Zucker fa/fa rat assessed as reduction in blood glucose AUC administered for 1 day followed by OGTT at 1 hr after compound dosing and measured 60 mins post glucose challenge by oral glucose tolerance test; format: functional
Method in brief: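 Male Zucker fa/fa rats, 10 weeks old, were dosed orally at 1, 3 and 10 mg/kg. The OGTT was run 1 h after dosing with an oral glucose challenge of 2 g/kg. The glucose AUC was calculated, and a dose-response curve gave the ED90.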

[10] = molecular target: Free fatty acid receptor 1 (Rattus norvegicus) (UniProt Q8K3T4); assay: Agonist activity at rat PK-tagged GPR40 expressed in human U2OS cells assessed as EA-tagged beta-arrestin recruitment after 90 mins in presence of 1 % heat inactivated FBS by beta-galactosidase reporter gene assay relative to untreated control; format: cell-based
[11] = Oral bioavailability in Beagle dog at 3 mg/kg; format: ADME, organism-based, Canis lupus familiaris; details: in vivo
Method in brief: (§2)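 Fasted dogs dosed orally at 3 mg/kg. […] Bioavailability is derived relative to the 1 mg/kg IV dose.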

[12] = AUC (0 to 24 hrs) in Beagle dog at 1 mg/kg, iv; format: ADME, organism-based, Canis lupus familiaris; set-up: time < 24 hr, dose 1 mg/kg, route intravenous; details: in vivo
[13] = Tmax in Beagle dog at 30 mg/kg, po; format: ADME, organism-based, Canis lupus familiaris; details: in vivo
Method in brief: (§3)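 Dogs dosed orally at 30, 100 or 300 mg/kg, N = 2 per dose.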

[14] = Tmax in Beagle dog at 3 mg/kg, po; format: ADME, organism-based, Canis lupus familiaris; details: in vivo; method in brief: as §2
[15] = Oral bioavailability in Sprague-Dawley rat at 1 mg/kg; format: ADME, organism-based; details: in vivo
Method in brief: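 Fasted rats given oral doses of 1 mg/kg. […] Bioavailability is calculated against the 1 mg/kg IV group.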

[16] = Half life in Beagle dog at 1 mg/kg, iv; format: ADME, organism-based, Canis lupus familiaris; details: in vivo
[17] = Cmax in Beagle dog at 100 mg/kg, po; format: ADME, organism-based, Canis lupus familiaris; set-up: dose 100 mg/kg, route oral; details: in vivo
[18] = Solubility of the compound in pH 8.1 buffer; format: physicochemical
[19] = Volume of distribution at steady state in Beagle dog at 1 mg/kg, iv; format: ADME, organism-based, Canis lupus familiaris; details: in vivo, read-out: Vdss
[20] = Lipophilicity, log P of the compound; format: physicochemical; details: octanol/water
[21] = Protein binding in plasma (unknown origin) by equilibrium dialysis assay; format: ADME, cell-free; details: read-out: PPB
[22] = AUC (0 to 24 hrs) in Sprague-Dawley rat at 1 mg/kg, po; format: ADME, organism-based; set-up: time < 24 hr, dose 1 mg/kg, route oral; details: in vivo
[23] = Drug metabolism in dog hepatocytes assessed as glucuronidation; format: ADME, cell-based, Canis lupus familiaris, Hepatocyte
Rattus norvegicus [24] = assay: Toxicity in Zucker fa/fa rat assessed as alteration in food consumption at 1 to 10 mg/kg, po; format: organism-based; details: in vivo
Method in brief: (§4)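 Male Zucker fa/fa rats, 10 weeks old, given daily oral doses of 1, 3 or 10 mg/kg for 21 days. Body weight and food consumption tracked, with a reference agonist as positive control.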

Rattus norvegicus [25] = assay: Toxicity in Zucker fa/fa rat assessed as change in body weight at 1 to 10 mg/kg, po; format: organism-based; details: in vivo; method in brief: as §4
[26] = molecular target: T2, Free fatty acid receptor 1 (Homo sapiens, UniProt O14842); assay: Agonist activity at human GPR40 receptor expressed in HEK293 cells assessed as increase in intracellular calcium flux after 2.5 hrs measured over 3 mins by calcium 4 dye-based FLIPR assay relative to linoleic acid; format: functional, cell-based; set-up: Activity: concentration or dose not given beside the values
T2 sequence (O14842 whole entry): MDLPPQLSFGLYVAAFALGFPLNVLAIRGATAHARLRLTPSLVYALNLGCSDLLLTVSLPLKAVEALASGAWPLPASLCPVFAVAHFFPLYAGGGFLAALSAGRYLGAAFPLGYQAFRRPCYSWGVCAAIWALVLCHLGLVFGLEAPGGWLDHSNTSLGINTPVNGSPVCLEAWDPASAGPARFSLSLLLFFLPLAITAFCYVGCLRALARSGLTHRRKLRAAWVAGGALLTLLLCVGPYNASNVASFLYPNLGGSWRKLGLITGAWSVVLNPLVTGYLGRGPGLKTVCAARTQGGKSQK
Method in brief: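 Human GPR40 calcium flux was read on FLIPR. Percent stimulation is expressed against the response to 100 uM linoleic acid.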

[27] = Drug metabolism in rat hepatocytes assessed as glucuronidation; format: ADME, cell-based, Hepatocyte
[28] = Tmax in Sprague-Dawley rat at 10 mg/kg, po; format: ADME, organism-based; details: in vivo
[29] = Tmax in Beagle dog at 300 mg/kg, po; format: ADME, organism-based, Canis lupus familiaris; details: in vivo; method in brief: as §3
[30] = Tmax in Sprague-Dawley rat at 500 mg/kg, po; format: ADME, organism-based; details: in vivo
[31] = Tmax in Sprague-Dawley rat at 100 mg/kg, po; format: ADME, organism-based; details: in vivo
[32] = Metabolic stability in mouse microsomes assessed as compound metabolized after 30 mins; format: ADME, Microsome; details: read-out: Drug metabolism
Method in brief: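 Compound incubated 30 min with liver microsomes from mouse, rat, dog or human. Percent of compound metabolized recorded, as mean (SEM, n).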

[33] = molecular target: Voltage-gated inwardly rectifying potassium channel KCNH2 (Homo sapiens, UniProt Q12809); assay: Inhibition of human ERG at 100 uM
Voltage-gated inwardly rectifying potassium channel KCNH2, sequence (Q12809 whole entry): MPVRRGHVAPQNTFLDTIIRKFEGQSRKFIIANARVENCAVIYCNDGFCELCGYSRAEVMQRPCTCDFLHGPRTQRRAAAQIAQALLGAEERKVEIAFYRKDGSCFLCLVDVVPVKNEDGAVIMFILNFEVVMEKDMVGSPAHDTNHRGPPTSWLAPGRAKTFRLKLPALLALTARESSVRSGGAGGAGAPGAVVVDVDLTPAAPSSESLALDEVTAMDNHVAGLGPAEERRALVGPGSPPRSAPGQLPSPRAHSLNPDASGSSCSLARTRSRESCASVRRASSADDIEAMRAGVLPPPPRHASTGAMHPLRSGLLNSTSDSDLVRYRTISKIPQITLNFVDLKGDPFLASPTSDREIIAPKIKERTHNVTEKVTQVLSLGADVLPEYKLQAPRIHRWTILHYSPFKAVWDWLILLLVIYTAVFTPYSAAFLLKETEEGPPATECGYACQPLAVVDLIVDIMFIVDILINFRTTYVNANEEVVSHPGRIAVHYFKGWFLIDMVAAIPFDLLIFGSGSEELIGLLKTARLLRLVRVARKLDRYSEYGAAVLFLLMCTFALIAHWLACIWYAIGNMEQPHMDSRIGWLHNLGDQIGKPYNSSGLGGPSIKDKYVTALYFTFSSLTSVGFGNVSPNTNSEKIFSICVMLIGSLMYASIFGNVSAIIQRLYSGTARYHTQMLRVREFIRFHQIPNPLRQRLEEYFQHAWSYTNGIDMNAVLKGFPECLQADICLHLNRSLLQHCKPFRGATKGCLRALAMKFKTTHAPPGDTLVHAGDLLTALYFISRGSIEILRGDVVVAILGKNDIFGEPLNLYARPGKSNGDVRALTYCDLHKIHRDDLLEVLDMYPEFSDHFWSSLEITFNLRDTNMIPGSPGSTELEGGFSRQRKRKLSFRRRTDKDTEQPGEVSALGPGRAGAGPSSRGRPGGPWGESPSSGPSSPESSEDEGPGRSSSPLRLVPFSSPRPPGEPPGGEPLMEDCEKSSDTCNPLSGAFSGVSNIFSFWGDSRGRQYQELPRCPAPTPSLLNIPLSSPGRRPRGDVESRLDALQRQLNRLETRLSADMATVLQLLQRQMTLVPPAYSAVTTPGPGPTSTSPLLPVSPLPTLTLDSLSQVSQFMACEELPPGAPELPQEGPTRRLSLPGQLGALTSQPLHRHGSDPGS

[34] = molecular target: T2, Free fatty acid receptor 1; assay: Agonist activity at human GPR40 receptor expressed in HEK293 cells assessed as increase in intracellular calcium flux after 2.5 hrs measured over 3 mins by calcium 4 dye-based FLIPR assay; format: functional, cell-based
Method in brief: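 Calcium flux was read by FLIPR in cells carrying recombinant human GPR40. Percent stimulation is relative to the response to 100 µM linoleic acid. EC50 is reported with SEM and n.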

## CC#C[C@@H](CC(=O)O)c1ccc(OCc2ccc3nc(-c4c(C)cccc4C)nn3c2)cc1
Cytochrome P450 2C9
  IC50: > 60000 nM
[1]
  AUC(0-t) at 24 h: 4010 µg·h/mL
[2]
  Activity: inactive
[3]
  half-life: 5.49 h
[4]
  Activity: 19.4 ng/mL
[5]
  EC50: 14 nM
[6]
  Activity: inactive
[7]
  AUC(0-t) at 24 h: 12.7 µg·h/mL
[8]
  AUC(0-t) at 24 h: 120 µg·h/mL
Rattus norvegicus [9]
  ED90: 4.1 mg/kg
[10]
  %max: 130%
[11]
  bioavailability: 83%
[12]
  AUC(0-t) at 24 h: 27.3 µg·h/mL
[13]
  Tmax: 2 h
[14]
  Tmax: 0.67 h
[15]
  bioavailability: 93%
[16]
  half-life: 6.53 h
[17]
  Cmax: 260 µg/mL
[18]
  solubility: 173 µg/mL (≈ 394 µM)
[19]
  Vd: 0.27 L/kg
[20]
  logP: 4.8
[21]
  fraction unbound: < 0.01
[22]
  AUC(0-t) at 24 h: 11.7 µg·h/mL
[23]
  Drug metabolism: Metabolite_Detected
Rattus norvegicus [24]
  Activity: Non-Toxic
Rattus norvegicus [25]
  Activity: Non-Toxic
[26]
  Activity: 54%
[27]
  Drug metabolism: Metabolite_Detected
[28]
  Tmax: 4 h
[29]
  Tmax: 6 h
[30]
  Tmax: 6.7 h
[31]
  Tmax: 5.3 h
[32]
  metabolised at 0.5 h: 7%
[33]
  inhibition (INH): Not Active
[34]
  EC50: 11 nM
